pIC50: −log10 of the molar value. Active and inactive are the calls of the source. The rule behind the calls is not given here.
System: BJ
Assay: Antiproliferative activity against human BJ cells assessed as inhibition of cell proliferation after 72 hrs by MTT assay
Type: cell-based
Conditions: Homo sapiens, BJ, 72 h
In short: (§1)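 Cells grown as monolayers in DMEM with 10% FBS, 2 mM L-glutamine, penicillin/streptomycin, 37 °C, 5% CO2. Seeded at 5000/well on day 0. Compounds added after 24 h as five serial dilutions (0,01 to 100 µM), DMSO ≤0.1%, then 72 h. MTT read-out converted to percentage growth. IC50 by linear regression; quadruplicates in three experiments.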
`Cl.c1ccc2c(c1)CN(c1ccc(C3=NCCN3)cc1)/C2=N/c1ccc(C2=NCCN2)cc1` showed a pIC50 of 5.06.
For `CC(C)NC(=N)c1ccc(N2Cc3ccccc3C2=O)nc1.Cl`, the pIC50 was 4.74.

Same assay, conditions: bj
For `Cl.Nc1ccc(/N=C2\c3ccccc3CN2c2ccc(N)cc2)cc1`, the pIC50 was 4.09.

Same assay, conditions: human, bj, 72 h
With `Cl.Nc1ccc(/N=C2\c3ccccc3CN2c2ccc(N)cc2)cc1` the “inhibition (INH)” value was “Dose-dependent effect”.
For `Cl.c1ccc2c(c1)CN(c1ccc(C3=NCCN3)cc1)/C2=N/c1ccc(C2=NCCN2)cc1`, the “inhibition (INH)” value was “Dose-dependent effect”.
With `CC(C)NC(=N)c1ccc(N2Cc3ccccc3C2=O)nc1.Cl` the “inhibition (INH)” value was “Dose-dependent effect”.

System: not listed separately
Assay: Binding affinity to pBluescript 265 bp DNA fragment (unknown origin) at 1 to 25 uM incubated for 15 mins by DNase-1 foot printing assay
Conditions: not given
In short: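 265 bp EcoRI/PvuII fragment of pBluescript, 3'-end labelled with α[32P]-dATP, incubated with compound (up to 50 µM) for 15 min at 37 °C, then mildly digested with DNase I. Run on 8% denaturing polyacrylamide/8 M urea gels and imaged by phosphor screen. Base positions assigned against a DMS/piperidine G-track.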
In the case of `Cl.c1ccc2c(c1)CN(c1ccc(C3=NCCN3)cc1)/C2=N/c1ccc(C2=NCCN2)cc1`, the Activity was “inactive”.

System: MCF7
Assay: Antiproliferative activity against human MCF7 cells assessed as inhibition of cell proliferation after 72 hrs by MTT assay
Type: functional, cell-based
Conditions: not given
In short: as §1
For `Cl.c1ccc2c(c1)CN(c1ccc(C3=NCCN3)cc1)/C2=N/c1ccc(C2=NCCN2)cc1`, the inhibition was “Dose-dependent effect”.
With `Nc1ccc(/N=C2\c3ccccc3CN2c2ccc(N)cc2)cc1` the inhibition was “Dose-dependent effect”.
In the case of `CC(C)NC(=N)c1ccc(N2Cc3ccccc3C2=O)nc1.Cl`, the inhibition was “Dose-dependent effect”.

Same assay, conditions: Homo sapiens, MCF7, 72 h
Work on `Cl.c1ccc2c(c1)CN(c1ccc(C3=NCCN3)cc1)/C2=N/c1ccc(C2=NCCN2)cc1` yielded a pIC50 of 4.70.
In the case of `CC(C)NC(=N)c1ccc(N2Cc3ccccc3C2=O)nc1.Cl`, the pIC50 was 5.19.

Same assay, conditions: mcf7
In the case of `Cl.Nc1ccc(/N=C2\c3ccccc3CN2c2ccc(N)cc2)cc1`, the pIC50 was 6.14.

System: Nucleic Acid
Assay: Induction of DNA intercalation in supercoiled pUC19 DNA in presence of human topoisomerase 1 assessed as effect on topoisomerase 1-mediated DNA relaxation at 5 to 50 uM by agarose gel electrophoresis
Type: nucleic-acid assay
Conditions: Escherichia coli
In short: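 Supercoiled pUC19 incubated with human topoisomerase I and graded compound concentrations. Stopped with SDS/proteinase K. DNA forms resolved on 1% agarose in TBE, 2 h at 120 V, stained post-run with ethidium bromide and viewed under UV. Camptothecin was the topo I poison control.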
In the case of `Cl.c1ccc2c(c1)CN(c1ccc(C3=NCCN3)cc1)/C2=N/c1ccc(C2=NCCN2)cc1`, the Activity was “Active”.
In the case of `Nc1ccc(/N=C2\c3ccccc3CN2c2ccc(N)cc2)cc1`, the Activity was “inactive”.

System: Calf thymus DNA
Assay: Binding affinity to calf thymus DNA assessed as change in melting temperature at drug/ base pair ratio of 0.25 by spectrophotometry
Type: nucleic-acid assay
Conditions: Bos taurus
In short: (§2)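 CT-DNA absorbance followed at 260 nm from 20 to 100 °C, rising 1 °C per min, in BPE buffer, with or without compound at drug/base-pair ratio 0.25 or 0.5. Tm taken as midpoint of the hyperchromic transition from first-derivative plots. ΔTm is Tm with compound minus Tm of DNA alone.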
`Cl.c1ccc2c(c1)CN(c1ccc(C3=NCCN3)cc1)/C2=N/c1ccc(C2=NCCN2)cc1` gave a ΔTm of 16 °C.

System: HeLa
Assay: Antiproliferative activity against human HeLa cells assessed as inhibition of cell proliferation after 72 hrs by MTT assay
Type: functional, cell-based
Conditions: not given
In short: as §1
In the case of `Cl.c1ccc2c(c1)CN(c1ccc(C3=NCCN3)cc1)/C2=N/c1ccc(C2=NCCN2)cc1`, the inhibition was “Dose-dependent effect”.
With `Nc1ccc(/N=C2\c3ccccc3CN2c2ccc(N)cc2)cc1` the inhibition was “Dose-dependent effect”.
For `CC(C)NC(=N)c1ccc(N2Cc3ccccc3C2=O)nc1.Cl`, the inhibition was “Dose-dependent effect”.

Same assay, conditions: Homo sapiens, HeLa, 72 h
`Cl.c1ccc2c(c1)CN(c1ccc(C3=NCCN3)cc1)/C2=N/c1ccc(C2=NCCN2)cc1` showed a pIC50 of 4.11.
Work on `CC(C)NC(=N)c1ccc(N2Cc3ccccc3C2=O)nc1.Cl` yielded a pIC50 of under 4.00.

Same assay, conditions: hela
Molecule `Cl.Nc1ccc(/N=C2\c3ccccc3CN2c2ccc(N)cc2)cc1` has a pIC50 of 4.20.

System: not listed separately
Assay: (§3) Antiproliferative activity against human SW620 cells assessed as inhibition of cell proliferation after 72 hrs by MTT assay
Type: functional, cell-based, SW-620
Conditions: Homo sapiens, SW-620, 72 h
In short: as §1
In the case of `Cl.c1ccc2c(c1)CN(c1ccc(C3=NCCN3)cc1)/C2=N/c1ccc(C2=NCCN2)cc1`, the pIC50 was under 4.00.
`CC(C)NC(=N)c1ccc(N2Cc3ccccc3C2=O)nc1.Cl` gave a pIC50 of 4.10.

Same assay, conditions: sw-620
For `Cl.Nc1ccc(/N=C2\c3ccccc3CN2c2ccc(N)cc2)cc1`, the pIC50 was 4.29.

System: SW-620
Assay: as §3
Type: functional, cell-based
Conditions: not given
In short: as §1
For `Cl.c1ccc2c(c1)CN(c1ccc(C3=NCCN3)cc1)/C2=N/c1ccc(C2=NCCN2)cc1`, the inhibition was “Dose-dependent effect”.
In the case of `Nc1ccc(/N=C2\c3ccccc3CN2c2ccc(N)cc2)cc1`, the inhibition was “Dose-dependent effect”.
In the case of `CC(C)NC(=N)c1ccc(N2Cc3ccccc3C2=O)nc1.Cl`, the inhibition was “Dose-dependent effect”.

System: HepG2
Assay: Antiproliferative activity against human HepG2 cells assessed as inhibition of cell proliferation after 72 hrs by MTT assay
Type: functional, cell-based
Conditions: not given
In short: as §1
With `Cl.c1ccc2c(c1)CN(c1ccc(C3=NCCN3)cc1)/C2=N/c1ccc(C2=NCCN2)cc1` the inhibition was “Dose-dependent effect”.
For `Nc1ccc(/N=C2\c3ccccc3CN2c2ccc(N)cc2)cc1`, the inhibition was “Dose-dependent effect”.
In the case of `CC(C)NC(=N)c1ccc(N2Cc3ccccc3C2=O)nc1.Cl`, the inhibition was “Dose-dependent effect”.

Same assay, conditions: HepG2, 72 h
`Cl.c1ccc2c(c1)CN(c1ccc(C3=NCCN3)cc1)/C2=N/c1ccc(C2=NCCN2)cc1` gave a pIC50 of 4.08.
`CC(C)NC(=N)c1ccc(N2Cc3ccccc3C2=O)nc1.Cl` showed a pIC50 of 4.29.

Molecular target: T1, DNA topoisomerase 1 (Homo sapiens) (UniProt P11387)
T1 sequence (whole entry): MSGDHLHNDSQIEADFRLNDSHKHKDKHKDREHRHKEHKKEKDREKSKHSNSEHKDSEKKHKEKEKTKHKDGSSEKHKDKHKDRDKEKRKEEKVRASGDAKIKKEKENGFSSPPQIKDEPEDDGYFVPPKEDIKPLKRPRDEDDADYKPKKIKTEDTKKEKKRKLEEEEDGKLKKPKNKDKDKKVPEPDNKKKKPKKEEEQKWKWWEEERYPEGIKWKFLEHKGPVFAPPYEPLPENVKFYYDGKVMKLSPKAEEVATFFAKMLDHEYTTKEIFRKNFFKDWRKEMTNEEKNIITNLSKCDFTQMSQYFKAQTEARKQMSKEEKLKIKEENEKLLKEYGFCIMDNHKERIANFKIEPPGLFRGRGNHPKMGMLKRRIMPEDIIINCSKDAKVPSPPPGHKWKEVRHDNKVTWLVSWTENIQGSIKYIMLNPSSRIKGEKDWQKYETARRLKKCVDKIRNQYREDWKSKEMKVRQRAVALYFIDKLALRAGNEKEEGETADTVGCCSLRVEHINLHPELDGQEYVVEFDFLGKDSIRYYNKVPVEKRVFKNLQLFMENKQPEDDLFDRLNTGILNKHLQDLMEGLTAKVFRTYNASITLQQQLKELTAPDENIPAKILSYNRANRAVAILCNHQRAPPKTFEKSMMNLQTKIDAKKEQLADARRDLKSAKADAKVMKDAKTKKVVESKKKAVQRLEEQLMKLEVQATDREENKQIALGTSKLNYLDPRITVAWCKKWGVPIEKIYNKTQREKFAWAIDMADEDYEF
Assay: Inhibition of human topoisomerase 1 assessed as topoisomerase poison activity by measuring generation of open circular DNA using supercoiled pUC19 DNA at 5 to 50 uM by agarose gel electrophoresis
Conditions: not given
In short: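 Supercoiled pUC19 plasmid was incubated with human topoisomerase I and graded compound concentrations. Reactions were stopped with SDS and proteinase K. DNA forms were resolved on 1% agarose in TBE (2 h, 120 V), post-stained with ethidium bromide and photographed under UV. Poisoning was read as appearance of nicked DNA, with camptothecin as the positive control.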
In the case of `Cl.c1ccc2c(c1)CN(c1ccc(C3=NCCN3)cc1)/C2=N/c1ccc(C2=NCCN2)cc1`, the inhibition was “inactive”.
For `Nc1ccc(/N=C2\c3ccccc3CN2c2ccc(N)cc2)cc1`, the inhibition was “inactive”.

System: Calf thymus DNA
Assay: Binding affinity to calf thymus DNA assessed as change in melting temperature at drug/ base pair ratio of 0.5 by spectrophotometry
Type: nucleic-acid assay
Conditions: Bos taurus
In short: as §2
In the case of `Cl.c1ccc2c(c1)CN(c1ccc(C3=NCCN3)cc1)/C2=N/c1ccc(C2=NCCN2)cc1`, the ΔTm was 19.6 °C.
With `Nc1ccc(/N=C2\c3ccccc3CN2c2ccc(N)cc2)cc1` the ΔTm was 0 °C.

System: Calf thymus DNA
Assay: Binding affinity to calf thymus DNA at 50 uM circular dichroism spectroscopy
Type: nucleic-acid assay
Conditions: Bos taurus
In short: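 CD spectra recorded from 480 to 230 nm, 10 mm path, 20 °C, in BPE buffer. CT-DNA (50 µM) incubated with compound rising from 1 to 60 µM or to 80 µM. Compound without DNA served as the control for intrinsic CD.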
In the case of `Cl.c1ccc2c(c1)CN(c1ccc(C3=NCCN3)cc1)/C2=N/c1ccc(C2=NCCN2)cc1`, the Activity was “Active”.

— ChEMBL document CHEMBL3352181, “Novel phenyl and pyridyl substituted derivatives of isoindolines: Synthesis, antitumor activity and DNA binding features” (Eur J Med Chem, 2014)
